# Marks after values point to notes of the source that are not given here.
# Tests used:
# [1] = free in neutral aqueous solution at 25 °C; cited from earlier work
# [2] = target: T1, HsIYD reconstituted with FMN analogues (Homo sapiens, UniProt Q6PHW0); type: biochemical; conditions: I-Tyr as substrate, HsIYD reconstituted with the cofactor, pH 7.4
# T1 sequence (Q6PHW0 with tags, fused parts or gaps): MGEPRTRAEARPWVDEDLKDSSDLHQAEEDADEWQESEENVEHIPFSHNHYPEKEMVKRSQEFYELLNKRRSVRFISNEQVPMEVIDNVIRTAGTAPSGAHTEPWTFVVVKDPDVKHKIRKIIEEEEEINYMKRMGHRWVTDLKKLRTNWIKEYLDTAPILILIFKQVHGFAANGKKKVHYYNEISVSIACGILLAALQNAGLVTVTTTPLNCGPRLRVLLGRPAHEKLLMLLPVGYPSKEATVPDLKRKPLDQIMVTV
# Procedure, shortened: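 FMN was stripped from column-bound SUMO–HsIYD with 0.6 to 1.5 M guanidinium HCl, then the gradient was reversed. The protein was loaded with 200 μM flavin analogue for 4 h at 4 °C and washed. It was eluted with 250 mM imidazole, the tag was cleaved, and size exclusion followed. Turnover used 70–80 nM enzyme, 100 mM potassium phosphate pH 7.4, 0.5% dithionite and 25 °C, with HPLC product detection.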
# HhIYD = target: T2, HhIYD (Haliscomenobacter hydrossis, UniProt F4KU78); assay: Competitive inhibition of I-Tyr dehalogenation by HhIYD; type: biochemical
# T2 sequence (F4KU78 1-222): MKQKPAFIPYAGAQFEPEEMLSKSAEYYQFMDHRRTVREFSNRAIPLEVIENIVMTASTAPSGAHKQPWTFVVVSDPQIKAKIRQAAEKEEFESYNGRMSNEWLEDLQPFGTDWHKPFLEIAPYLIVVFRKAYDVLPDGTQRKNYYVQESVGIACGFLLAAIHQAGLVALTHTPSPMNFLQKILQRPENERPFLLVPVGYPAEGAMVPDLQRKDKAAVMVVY
# Procedure, shortened: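 His6-tagged HhIYD (70–80 nM final) was incubated with I-Tyr in 111 mM potassium phosphate pH 7.4 at 25 °C. Dithionite (5% in 5% sodium bicarbonate) was added at one-tenth volume as reductant. Deiodinated product was quantified by reverse-phase C18 HPLC. The test compound was included as a competitive inhibitor, giving Ki against the reduced enzyme.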
# [3] = cited from earlier work
# [4] = target: T3, Iodotyrosine deiodinase (Human, HsIYD) (Homo sapiens, UniProt Q6PHW0); assay: Catalytic deiodination; type: biochemical; conditions: 100 mM potassium phosphate pH 7.4, 0.5% sodium dithionite
# T3 sequence (Q6PHW0 with tags, fused parts or gaps): T1 sequence (Q6PHW0 with tags, fused parts or gaps)
# [5] = target: T4, IYD from Haliscomenobacter hydrossis (HhIYD) (Haliscomenobacter hydrossis, UniProt F4KU78); assay: Catalytic deiodination; type: biochemical; conditions: I-Tyr turnover, pL 7.4, 100 mM potassium phosphate
# T4 sequence (F4KU78 1-222): T2 sequence (F4KU78 1-222)
# HhIYD containing FMNox = target: T5, HhIYD containing FMNox (Haliscomenobacter hydrossis, UniProt F4KU78); assay: Binding affinity to HhIYD containing oxidized FMN
# T5 sequence (F4KU78 1-222): T2 sequence (F4KU78 1-222)
# Procedure, shortened: (§1)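 HsIYD (residues 2–31 removed) was expressed as a SUMO fusion and purified by Ni2+ affinity and size exclusion. HhIYD carried a C-terminal His6 tag and was purified by Ni2+ affinity. Ligand was titrated into 3 μM enzyme in 110 mM potassium phosphate pH 7.4, stirred, at 25 °C. Flavin fluorescence (ex 450, em 516 nm) was read 2 min after each addition. Kd was fitted from fractional remaining fluorescence versus total enzyme and ligand.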
# HsIYD containing FMNox = target: T6, HsIYD containing FMNox (Homo sapiens, UniProt Q6PHW0); assay: Binding affinity to HsIYD containing oxidized FMN
# T6 sequence (Q6PHW0 with tags, fused parts or gaps): T1 sequence (Q6PHW0 with tags, fused parts or gaps)
# Procedure, shortened: as §1
# [6] = Estimated phenol pKa and phenolate fraction of substrates; type: physicochemical; conditions: assay conditions of pH 7.4, based on estimated pKa
Compound,redox potential [1],kcat [2] [s^−1 × 10^−2],Kd (HhIYD containing FMNox) [µM],Kd (HsIYD containing FMNox) [µM],other results
Cc1cc2c(cc1Cl)nc1c(=O)[nH]c(=O)nc-1n2C[C@H](O)[C@H](O)[C@H](O)COP(=O)(O)O [7-Cl-FMN],−128^d mV,3.3 ± 0.2,,,
"N[C@@H](Cc1ccc(O)c(F)c1)C(=O)O [fluorotyrosine, 3-fluorotyrosine]",,,,,Ki (HhIYD): 10.7 ± 0.1 µM
"N[C@@H](Cc1cc(I)c(O)c(I)c1)C(=O)O [I2-Tyr, diiodotyrosine]",,,,,pKa of the α-ammonium group [3]: 7.8
"Cc1cc2nc3c(=O)[nH]c(=O)nc-3n(C[C@H](O)[C@H](O)[C@H](O)COP(=O)(O)O)c2cc1C [FMN, Flavin Mononucleotide]",−205^d mV,5.2 ± 0.2,,,
"N[C@@H](Cc1ccc(O)c(I)c1)C(=O)O [I-Tyr, iodotyrosine]",,,,,"Km [4]: 19 ± 3 µM; kcat [4]: 0.12 ± 0.008 s⁻¹; Km ([5]; D2O): 12 ± 4 µM; kcat ([5]; D2O): 0.41 ± 0.05 s⁻¹; Km ([5]; H2O, 9% glycerol): 13 ± 4 µM; kcat ([5]; H2O, 9% glycerol): 0.39 ± 0.05 s⁻¹; Km ([5]; H2O): 23 ± 4 µM; kcat ([5]; H2O): 0.64 ± 0.08 s⁻¹"
"COc1cc2c(cc1C)nc1c(=O)[nH]c(=O)nc-1n2C[C@H](O)[C@H](O)[C@H](O)COP(=O)(O)O [8-MeO-FMN, 8-methoxy-desmethylFMN]",−260^c mV,9.0 ± 0.3,,,
"N#Cc1cc(C[C@H](N)C(=O)O)cc(I)c1O [I-CN-Tyr, 3-cyano-5-iodotyrosine]",,,7.3 ± 0.4,7 ± 0.03,fraction existing in phenolate form [6]: 98%
"N[C@@H](Cc1cc(F)c(O)c(I)c1)C(=O)O [I-F-Tyr, 3-fluoro-5-iodotyrosine]",,,6.9 ± 0.3,0.9 ± 0.1,
"COc1cc(C[C@H](N)C(=O)O)cc(I)c1O [I-MeO-Tyr, 3-iodo-5-methoxytyrosine]",,,4.3 ± 0.4,6.3 ± 0.3,
"Cc1cc(C[C@H](N)C(=O)O)cc(I)c1O [I-Me-Tyr, 3-Iodo-5-methyltyrosine]",,,1.7 ± 0.1,2.6 ± 0.03,fraction existing in phenolate form [6]: 3.4%

# Reference: article PMC10073337 (Biochemistry, 2023)
